VIM-2 inh: blocks Pseudomonas aeruginosa VIM-2 metallo-beta-lactamase; purified VIM-2, nitrocefin hydrolysis, epi-absorbance fluorescence; inhibition, % at 5.6 µM; 0.89% of 290,000 active; AID 1527;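 active = inhibition above the mean of all tested compounds plus 3 SD, cutoff set per screening run, cut at about 7.5% in these data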;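 note: red hydrolysis product quenches plate fluorescence so inhibitors raise well fluorescence; 0% = enzyme with DMSO and 100% = DMSO without enzyme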
DNA FID counter-1: counter-screen for HCV NS3 helicase inhibitors: DNA intercalator displacement. DNA fluorescent intercalator displacement, fluorescence. inhibition, % at 7.9 µM. 0.17% of 290,000 active;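 note: 0% = vehicle and 100% = reference compound; higher means more ethidium bromide displaced from hairpin DNA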
NS3 helicase inh: inhibitors of Hepatitis C virus NS3 helicase | NS3 helicase DNA unwinding, Cy5 molecular beacon fluorescence | inhibition, % at 10.9 µM | 0.56% of 290,000 active | AID 1800;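 active = inhibition above the mean of all tested compounds plus 3 SD, set per campaign, cut at about 35% in these data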;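 note: 0% = DMSO wells and 100% = thioflavine S control wells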
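Control set: DMSO versus 110 µM thioflavine S; Material: NS3 helicase fragment of HCV; Measured by: Cy5 fluorescence at 0 and 60 min, beacon hairpin quenching; Read-out basis: percent inhibition from t60/t0 fluorescence ratio; Times: reaction time 60 min, 25 °C; Repeats: single replicate; Compound dosing: single dose, 10.9 µM nominal final, DMSO 0.8% final.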
IMP-1 inhibitor: inhibitors of Pseudomonas aeruginosa IMP-1 metallo-beta-lactamase. purified IMP-1, nitrocefin hydrolysis, epi-absorbance fluorescence. inhibition, % at 5.6 µM. 0.45% of 290,000 active. AID 1556;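 active = inhibition above the mean plus 3 SD of all compounds in the same screening run, cut at about 4.5% in these data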;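 note: 0% = IMP-1 with DMSO and 100% = DMSO wells lacking enzyme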
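Test system: recombinant IMP-1 enzyme, purified / Medium: HEPES buffer pH 7.1 with ZnSO4 and Brij 35 / Doses: single dose, 5.6 µM / Times: 25 °C, 15 min preincubation, 25 min reaction / Detection: Epi-absorbance via hydrolysed-nitrocefin quenching of white-plate fluorescence, 480/530 nm, EDTA stop / Evaluation: percent inhibition from optical density relative to buffer-blank wells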
NS3 hel confirm: HCV NS3 helicase inhibition, confirmation assay; inhibition, % at 10.9 µM; shares compounds with NS3 helicase inh; NS3 helicase DNA unwinding, Cy5 molecular beacon fluorescence; AID 1943; 31% of 1,600 active;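 active = inhibition above the mean of all tested compounds plus 3 SD, cutoff set per campaign, cut at about 36% in these data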
DNA FID counter-2: intercalator displacement, NS3 helicase counter-screen. AID 1945. shares compounds with NS3 helicase inh. DNA fluorescent intercalator displacement, fluorescence. inhibition, % at 7.9 µM. 4% of 1,600 active;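 note: 0% = vehicle and 100% = reference compound; higher means more displacement of ethidium bromide from the DNA hairpin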
The depositor's hits bear a star; . = no result given. In the library only some 1.9% were active in any assay of this set; here they are far more common. Cut-off read from the data, not from the text of the source, unless noted: active = inhibition above about 37%; inactive = the rest.

SMILES | VIM-2 inh | DNA FID counter-1 | NS3 helicase inh | IMP-1 inhibitor | NS3 hel confirm | DNA FID counter-2
COc1ccc(-c2n(CC(=O)OC3CC(C)CCC3C(C)C)c3ccccc3[n+]2C)cc1 (configuration not stated) | -3 | 36 | -73 | -3 | . | .
COC(=O)c1cc(N=Cc2c(O)c3ccccc3oc2=O)cc(C(=O)OC)c1 | 1 | 2 | 40* | 0 | 4 | 10
Cc1cc(C)c(S(=O)(=O)Nc2nccs2)c(C)c1 | -3 | -5 | 3 | -3 | . | .
Cn1nc(-c2ccc(Cl)cc2)c2cc(C(=O)N3CCN(C(=O)c4ccco4)CC3)sc21 | 0 | -4 | -5 | 1 | . | .
Cc1cccc(N=C2NC(=O)/C(=C/C=C/c3ccco3)S2)c1 | -1 | -17 | 44* | -2 | 3 | -7
O=S1(=O)N=C(N(CCO)/N=C/c2ccc(Br)cc2)c2ccccc21 | -3 | -23 | -6 | -6 | . | .
Cc1ccc(Nc2cc(C)nn2-c2nc(C)cc(=O)[nH]2)cc1 | 2 | -32 | 39* | -3 | -3 | -30
O=[N+]([O-])c1cc(Cl)cc(/C=N\Nc2ccccn2)c1O | -1 | 5 | 1 | -2 | . | .
Cc1cc(C)n2nc(SCC(=O)Nc3ccc(F)cc3)nc2n1 | -1 | -3 | 51* | -4 | -12 | 3
NC(=O)c1ccc(NC(=O)CSc2nnc(-c3ccncc3)n2Cc2ccco2)cc1 | -3 | -13 | -4 | -3 | . | .
Cc1ccc(N(C)S(=O)(=O)c2cc3c(cc2C)NC(=O)CO3)cc1 | 0 | -19 | -4 | -1 | . | .
COc1ccccc1C(=O)N=c1sc2c(C)ccc(OC)c2n1C | 1 | -16 | 0 | -2 | . | .
S=c1[nH]nc(-c2ccccc2)n1/N=C/C=C/c1ccco1 | 1 | -10 | 52* | -4 | -3 | 9
COCCNC(=O)c1cc2c(=O)[nH]c3ccccc3c2s1 | 0 | -14 | 70* | 0 | -8 | 4
O=S1(=O)NC2c3ccccc3CC2O1 (configuration not stated) | -2 | 4 | 40* | -1 | -13 | 1
Cc1c(C(=O)c2ccc(F)cc2F)c2ccccn2c1CCC#N | 5 | -3 | 49* | -8 | -7 | 14
O=C(O)c1cc2nc(-c3cccs3)cc(C(F)(F)F)n2n1 | -4 | 12 | 39* | -2 | 2 | 9
COC(=O)CN1C(=O)[C@H]2[C@@H](c3ccc(C)o3)N3C(=O)CN(CCO)C(=O)[C@@]3(Cc3ccccc3)[C@H]2C1=O | 1 | -11 | 45* | 1 | -7 | 3
COc1ccc(OCC(=O)Nc2ccc3c(c2)nc(CCn2ccccc2=O)n3C)cc1 | -4 | -55 | 45* | -2 | -16 | -34
NC(=O)CC(NC(=O)c1cccc(Br)c1)c1ccc(NC2CCCCCCCCCCC2)c([N+](=O)[O-])c1 (configuration not stated) | 2 | 2 | -9 | 0 | . | .
CCOc1cc(CNc2ccc(N(C)C)cc2)cc(Br)c1OCC(=O)NC(C)(C)C | -3 | -24 | 53* | -4 | 16 | -6
NS(=O)(=O)c1cc(C(=O)NC2CCSc3ccccc32)ccc1Cl (configuration not stated) | -3 | -10 | 84* | -5 | 74* | 2
Cc1cc(N/N=C/c2ccc(N(C)C)cc2)c2ccccc2n1 | 4 | -14 | -8 | -3 | . | .
CCCCCC(=O)Nc1nc(C)c(-c2csc(Nc3cc(OC)ccc3OC)n2)s1 | -1 | -2 | 39* | -2 | 4 | 26
O=C(O)CCC(=O)N1N=C(c2c(-c3ccccc3)c3cc(Cl)ccc3[nH]c2=O)CC1c1ccco1 (configuration not stated) | -5 | -49 | 41* | -2 | 48* | -17
SMILES | VIM-2 inh | DNA FID counter-1 | NS3 helicase inh | IMP-1 inhibitor | NS3 hel confirm | DNA FID counter-2
CC(=O)Nc1ccc(C(=O)NNC(=O)Cc2ccccc2)cc1 | -2 | 2 | 20 | 1 | . | .
CCOC(=O)c1cc2occc2n1Cc1c(F)cccc1Cl | -3 | -10 | 4 | -1 | . | .
Cc1nnc2sc(SCC(=O)Nc3nccs3)nn2c1=O | -1 | -9 | 40* | -6 | 5 | 2
Cc1cc(/C=C2\SC(=S)NC2=O)c(C)n1-c1ccc(O)cc1 | 8.1* | -8 | 45* | -1 | 19 | 13
C=CCn1c(SCc2nc3sc(C(=O)O)c(C)c3c(=O)[nH]2)nnc1-c1ccc(C(C)(C)C)cc1 | -4 | -31 | 16 | -4 | . | .
NNS(=O)(=O)c1ccc2c(c1)Cc1cc(S(=O)(=O)NN)ccc1-2 | -3 | 4 | 39* | -2 | -17 | 2
